The results in this text go back to ChEMBL document CHEMBL4706745, “Balanced Intersystem Crossing in Iodinated Silicon-Fluoresceins Allows New Class of Red Shifted Theranostic Agents” (ACS Med Chem Lett, 2021).

Calls of active or inactive are those of the source. The rule behind the calls is not given here.

Data set [1] in a line: Induction of singlet oxygen generation in pH 7.4 DMSO solution at 614 nanometer assessed as singlet oxygen quantum yield irradiated with 595 nanometer LED light. The data set is classed as functional.
Data set [2] can be described thus: Induction of singlet oxygen generation in DMSO solution using singlet oxygen sensor green assessed as increase in SOSG intensity irradiated with 630 nanometer LED light at 5 uM. Format: functional.
Data set [3] relates to HCT-116. Put plainly: Cytotoxicity against human HCT-116 cells assessed as reduction in cell viability at 0.5 to 20 uM incubated for 24 hrs by MTT assay. The data set is classed as cell-based. The settings on record: hct-116, 24 h, dose 0.5-20 µM. In short, it runs like this:
(§1)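 Cells exposed to 0.5–20 μM for 24 h in the dark, then assessed by MTT for viability. Vehicle control included. Mean ± SD, n = 4.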

The nature of data set [4]: Photostability in pH 7.4 PBS buffer at 614/630 nanometer irradiated with 630 nanometer LED light for 2 hrs by measuring fluorescence peak. Format: physicochemical. The settings on record: pH 7.4, 2 h. In short, it runs like this:
(§2)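 Absorption at 614 nm and emission at 630 nm tracked under continuous 595 or 630 nm LED irradiation for 2 h in PBS (pH 7.4, 0.5% DMSO).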

Data set [5] has as its system MDA-MB-231. In words: Phototoxicity against human MDA-MB-231 cells assessed as reduction in cell viability irradiated with 595 and 630 nanometer LED light and further incubated for 24 hrs by MTT assay. The settings on record: dose 0.5-20 µM. Format: functional, cell-based. In short, it runs like this:
(§3)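 MTT viability assay. Cells incubated with 0.5–20 μM, then irradiated with a 595 nm (9.83 mW/cm2) or 630 nm (24.3 mW/cm2) LED for 1 or 2 h, followed by 23 or 22 h dark respectively. Light alone and vehicle controls included. Mean ± SD, n = 4.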

Data set [6] has as its system HCT-116. Put plainly: Induction of ROS generation in human HCT-116 cells at 5 uM incubated for 2 hr by DCFH2-DA staining based confocal microscopic analysis. The settings on record: hct-116, 2 h. The data set is classed as cell-based. In short, it runs like this:
(§4)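 Cells loaded with 5 μM compound and the ROS sensor DCFH2-DA; kept dark or irradiated with a 595 nm LED for 2 h, with or without NaN3 as singlet oxygen quencher. Green emission imaged by confocal microscopy. Controls: DMSO 0.5% vehicle and H2O2 (500 μM, 2 h) as positive control.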

Data set [7] deals with MDA-MB-231. In words: Induction of apoptosis in human MDA-MB-231 cells at 5 uM irradiated with 595 +/- 5 nanometer LED light for 2 hrs in presence of NaN3 by annexin V-FITC and PI staining based confocal microscopic analysis. Format: functional, cell-based. In short, it runs like this: (§5)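 Cells treated with 5 μM and either kept dark or irradiated 2 h with a 595 nm LED, with or without NaN3. Annexin V-FITC (early apoptosis) and PI (late apoptosis/necrosis) staining 30 min after PDT, then confocal imaging. DMSO 0.5% vehicle control.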

Data set [8] concerns MDA-MB-231. In words: Induction of ROS generation in human MDA-MB-231 cells at 5 uM incubated for 2 hr by DCFH2-DA staining based confocal microscopic analysis. Format: cell-based. The settings on record: mda-mb-231, 2 h. In short, it runs like this: as §4
Data set [9] can be described thus: Induction of singlet oxygen generation in DMSO/ADMDA solution assessed as decrease in ADMDA absorption irradiated with 595 nanometer LED light at 5 uM. The data set is classed as functional. In short, it runs like this: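 5 μM compound mixed with the water-soluble trap ADMDA in oxygen-saturated PBS (pH 7.4, 0.5% DMSO), then LED irradiated (595 nm at 9.83 mW/cm2). Decrease in ADMDA absorption monitored, with the first 40 s kept in the dark.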

Data set [10] is described as follows: Drug uptake in human HCT-116 cells assessed as cytosolic red emission at 5 uM incubated for 2 hrs by Hoechst-33342 staining based confocal microscopic analysis. Format: ADME, cell-based. The settings on record: hct-116, 2 h. An outline of the steps:
(§6)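 Cells incubated with 5 μM for 2 h and washed before confocal imaging of intracellular red emission.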

Data set [11] has as its system HCT-116. In words: Induction of ROS generation in human HCT-116 cells at 5 uM irradiated with 595 +/- 5 nanometer LED light for 2 hr by DCFH2-DA staining based confocal microscopic analysis. Format: functional, cell-based. An outline of the steps: as §4
Data set [12] deals with MDA-MB-231. In words: Induction of ROS generation in human MDA-MB-231 cells at 5 uM irradiated with 595 +/- 5 nanometer LED light for 2 hr by DCFH2-DA staining based confocal microscopic analysis. Format: functional, cell-based. An outline of the steps:
as §4

Data set [13] can be described thus: Induction of singlet oxygen generation in pH 7.4 DMSO solution at 614 nanometer assessed as singlet oxygen quantum yield irradiated with 630 nanometer LED light. Format: functional.
The nature of data set [14]: Fluorescence property of the compound in pH 7.4 PBS buffer assessed as fluorescence quantum yield by fluorescence spectrophotometric method. The data set is classed as physicochemical.
Data set [15] deals with MDA-MB-231. Put plainly: Induction of apoptosis in human MDA-MB-231 cells assessed as increase in necrotic cells at 5 uM irradiated with 595 +/- 5 nanometer LED light for 2 hrs by annexin V-FITC and PI staining based confocal microscopic analysis. Format: functional, cell-based. In short, it runs like this:
as §5

The test system of data set [16] is HCT-116. In words: Induction of apoptosis in human HCT-116 cells assessed as increase in necrotic cells at 5 uM irradiated with 595 +/- 5 nanometer LED light for 2 hrs by annexin V-FITC and PI staining based confocal microscopic analysis. The data set is classed as functional, cell-based. In short, it runs like this:
as §5

A short description of data set [17]: Drug uptake in human MDA-MB-231 cells assessed as cytosolic red emission at 5 uM incubated for 2 hrs by Hoechst-33342 staining based confocal microscopic analysis. Format: ADME, cell-based. The settings on record: mda-mb-231, 2 h. An outline of the steps: as §6
Data set [18] concerns HCT-116. In words: Induction of apoptosis in human HCT-116 cells at 5 uM irradiated with 595 +/- 5 nanometer LED light for 2 hrs in presence of NaN3 by annexin V-FITC and PI staining based confocal microscopic analysis. Format: functional, cell-based. An outline of the steps:
as §5

Data set [19] deals with MDA-MB-231. Put plainly: Cytotoxicity against human MDA-MB-231 cells assessed as reduction in cell viability at 0.5 to 20 uM incubated for 24 hrs by MTT assay. The data set is classed as cell-based. The settings on record: mda-mb-231, 24 h, dose 0.5-20 µM. In short, it runs like this: as §1
Data set [20] is described as follows: Induction of singlet oxygen generation in DMSO solution using singlet oxygen sensor green assessed as increase in SOSG intensity irradiated with 595 nanometer LED light at 5 uM. The data set is classed as functional. In short, it runs like this: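 5 μM compound with singlet oxygen sensor green (SOSG); increase in SOSG emission monitored during 595 nm LED irradiation (9.83 mW/cm2).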

Data set [21] in a line: Induction of singlet oxygen generation in DMSO/ADMDA solution assessed as decrease in ADMDA absorption irradiated with 630 nanometer LED light at 5 uM. The data set is classed as functional.
Data set [22] is described as follows: Photostability in pH 7.4 PBS buffer at 614/630 nanometer irradiated with 595 nanometer LED light for 2 hrs by measuring fluorescence peak. The data set is classed as physicochemical. The settings on record: pH 7.4, 2 h. An outline of the steps: as §2
The test system of data set [23] is HCT-116. In words: Phototoxicity against human HCT-116 cells assessed as reduction in cell viability irradiated with 595 and 630 nanometer LED light and further incubated for 24 hrs by MTT assay. Format: functional, cell-based. The settings on record: dose 0.5-20 µM. In short, it runs like this:
as §3

As to `C[Si]1(C)C2=C(I)C(=O)C(I)=CC2=C(c2ccccc2C(=O)O)c2cc(I)c(O)c(I)c21`, the Activity was 45% in data set [1]; “Non-Toxic” in the data set on HCT-116 [3]; “Non-Toxic” in the data set with HCT-116 [6]; “Non-Toxic” in the data set on MDA-MB-231 [8]; 30% in data set [13]; 11% in data set [14]. In addition, the Activity entry with MDA-MB-231 [19] is on record as “Non-Toxic”. For the same compound, the outcome (in data set [2]; in data set [9]; in the data set with HCT-116 [11]; in the data set on MDA-MB-231 [12]; in [20]; in data set [21]) was Active. For the same compound, the Stabilty entry in [4] and in data set [22] was “Stable” each time. The inhibition entry in the data set on MDA-MB-231 [5] and in the data set with HCT-116 [23] was “Dose-dependent effect” in each case. Moreover, the outcome in the data set on MDA-MB-231 [7], in the data set with MDA-MB-231 [15], with HCT-116 [16] and with HCT-116 [18] was inactive. The Drug uptake result in data set [10] and in data set [17] was “Active” in each case.
